# Assays:
# [1] = system: CCRF-CEM; assay: In vitro growth-inhibition assay utilizing CCRF-CEM cells, a lymphoblastic leukemic line of human origin; assay type: functional; conditions: read-out: ID50 (the source's name)
# In short: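 Human CCRF-CEM lymphoblastic leukemia cells in continuous suspension culture, exposed continuously to drug for 48 h. ID₅₀ is the concentration giving 50% reduction in growth versus untreated control cultures.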
# [2] = (§1) Compound was tested in vitro for ability to bind with double helical calf thymus DNA was determined spectrophotometrically at 480 nmby spectral shift method and the value expressed as the ratio A/Ao
# In short: (§2)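 Calf thymus double-helical DNA in pH 7.0 Tris buffer, drug/DNA molar ratio 0.1. Absorbance at 480 nm measured for drug alone (A₀) and after mixing with DNA (A), reported as A/A₀ (spectral shift method).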
# [3] = T 1/2 value indicates the time required for the initial concentration of compound to be reduced by 50%,; assay type: ADME
# In short: (§3)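 Drug incubated at 37 °C in pH 7.0 carbonate buffer containing 1% unfractionated mouse serum, pooled from 10 animals and stored at -70 °C. Loss of parent compound followed by HPLC; T1/2 is time for the initial concentration to fall by 50% through thio ester deacylation.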
# [4] = Time for esterases in unfractionated mouse serum to reduce the concentration due to thio ester deacylation; assay type: ADME; in short: as §3
# [5] = system: Nucleic Acid; assay: as §1; assay type: nucleic-acid assay; conditions: Bos taurus; in short: as §2
# [6] = Time for esterases in unfractionated mouse serum to reduce the concentration due to thio ester deacylation; 10 % hydrolysis at 60 mins; assay type: ADME; in short: as §3
# [7] = system: Mus musculus; assay: (§4) Compound was evaluated in vivo for antitumor activity utilizing the murine P388 leukemia system in B6D2F1 male mice.; assay type: functional
# In short: (§5)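 B6D2F1 male mice were inoculated ip on day 0 with 10⁶ P388 leukemia cells. Drug was given ip once daily on days 1–4, broadly following standard NCI protocols. Activity was read as percent increase in life span relative to untreated controls, reported at the highest nontoxic dose. The experiment was terminated on day 60.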
# [8] = system: P388; assay: as §4; assay type: functional, Mus musculus; in short: as §5
# [9] = system: Mus musculus; assay: Compound was evaluated in vivo for antitumor activity utilizing the murine P388 leukemia system in B6D2F1 male mice; Curative; assay type: functional, organism-based
# In short: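 Murine P388 leukemia in B6D2F1 male mice; 10⁶ tumor cells inoculated ip on day 0; drug given ip once daily on days 1–4, largely per standard NCI protocols. Outcome is percent increase in life span versus untreated controls, at highest nontoxic dose; experiment ended day 60.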
Compound,IC50 [1],Ratio [2],half-life [3],half-life [4],Ratio [5],half-life [6],ILS [7],Optimal dose [8],ILS [9]
CCC(=O)SCC(=O)[C@]1(O)Cc2c(O)c3c(c(O)c2[C@@H](OC2CC(NC(=O)C(F)(F)F)C(O)C(C)O2)C1)C(=O)c1c(OC)cccc1C3=O (stereo partly specified),2800 nM,0.99,80 min,,,,,,
CCCCC(=O)SCC(=O)[C@]1(O)Cc2c(O)c3c(c(O)c2[C@@H](OC2CC(NC(=O)C(F)(F)F)C(O)C(C)O2)C1)C(=O)c1c(OC)cccc1C3=O (stereo partly specified),> 5000 nM,,,22 min,,,,,
COc1cccc2c1C(=O)c1c(O)c3c(c(O)c1C2=O)C[C@@](O)(C(=O)CSC(=O)c1ccccc1)C[C@@H]3OC1CC(NC(=O)C(F)(F)F)C(O)C(C)O1 (stereo partly specified),3800 nM,,,,0.98,> 60 min,,,
COc1cccc2c1C(=O)c1c(O)c3c(c(O)c1C2=O)C[C@@](O)(C(=O)CO)C[C@@H]3O[C@H]1C[C@H](N)[C@H](O)[C@H](C)O1 [DOXORUBICIN],60 nM,,,,0.96,,157%,3 mg/kg,
COc1cccc2c1C(=O)c1c(O)c3c(c(O)c1C2=O)C[C@@](O)(C(=O)CSC(C)=O)C[C@@H]3OC1CC(N)C(O)C(C)O1 (stereo partly specified),900 nM,,,6 min,0.61,,220%,25 mg/kg,
CCC(=O)SCC(=O)[C@]1(O)Cc2c(O)c3c(c(O)c2[C@@H](OC2CC(N)C(O)C(C)O2)C1)C(=O)c1c(OC)cccc1C3=O (stereo partly specified),720 nM,,,5 min,0.61,,80%,20 mg/kg,
CCCC(=O)SCC(=O)[C@]1(O)Cc2c(O)c3c(c(O)c2[C@@H](OC2CC(NC(=O)C(F)(F)F)C(O)C(C)O2)C1)C(=O)c1c(OC)cccc1C3=O (stereo partly specified),> 5000 nM,,,42 min,,,,,
COc1cccc2c1C(=O)c1c(O)c3c(c(O)c1C2=O)C[C@@](O)(C(=O)CSC(=O)c1ccccc1)C[C@@H]3OC1CC(N)C(O)C(C)O1 (stereo partly specified),2300 nM,,,8 min,0.65,,140%,10 mg/kg,
CCCC(=O)SCC(=O)[C@]1(O)Cc2c(O)c3c(c(O)c2[C@@H](OC2CC(N)C(O)C(C)O2)C1)C(=O)c1c(OC)cccc1C3=O (stereo partly specified),560 nM,,,10 min,0.63,,90%,10 mg/kg,
CCCCC(=O)SCC(=O)[C@]1(O)Cc2c(O)c3c(c(O)c2[C@@H](OC2CC(N)C(O)C(C)O2)C1)C(=O)c1c(OC)cccc1C3=O (stereo partly specified),450 nM,,,8 min,0.65,,130%,10 mg/kg,
COc1cccc2c1C(=O)c1c(O)c3c(c(O)c1C2=O)C[C@@](O)(C(=O)CSC(C)=O)C[C@@H]3OC1CC(NC(=O)C(F)(F)F)C(O)C(C)O1 (stereo partly specified),> 5000 nM,,,18 min,,,,,
CCCCC(=O)OCC(=O)[C@]1(O)Cc2c(O)c3c(c(O)c2[C@@H](OC2CC(NC(=O)C(F)(F)F)C(O)C(C)O2)C1)C(=O)c1c(OC)cccc1C3=O (stereo partly specified),240 nM,,,10 min,0.6,,,50 mg/kg,Curative

# Reference: ChEMBL document CHEMBL1123530, “Adriamycin analogues. Preparation and biological evaluation of some thio ester analogues of adriamycin and N-(trifluoroacetyl)adriamycin 14-valerate” (J Med Chem, 1986)
